Test results published in ChEMBL document CHEMBL3785077 (J Med Chem, 2016).
pIC50: −log10 of the molar value.

Legend:
Cholinesterase [1] = molecular target: T1, Cholinesterase (Equus caballus, UniProt P81908); experiment: Inhibition of equine serum butyrylcholinesterase using […] as substrate preincubated for 30 mins followed by substrate addition measured after 2.5 mins by Ellman's spectrophotometric method
Outline: (§1)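 Ellman assay at 25 °C in phosphate buffer pH 8.0. Enzyme (AChE from human erythrocytes, BChE from equine or human serum; 2.5 units/mL stock with 2 mg/mL BSA) and DTNB (0.3 mM in assay) preincubated with compound from ethanol stocks (1 nM−1 mM in assay). Ethanol control, triplicates, IC50 from activity vs log concentration.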

Acetylcholinesterase [2] = molecular target: T2, Acetylcholinesterase (Homo sapiens, UniProt P22303); experiment: Inhibition of human acetylcholinesterase using […] as substrate at 100 uM preincubated for 4.5 mins followed by substrate addition measured after 2.5 mins by Ellman's spectrophotometric method
T2 sequence (P22303 whole entry): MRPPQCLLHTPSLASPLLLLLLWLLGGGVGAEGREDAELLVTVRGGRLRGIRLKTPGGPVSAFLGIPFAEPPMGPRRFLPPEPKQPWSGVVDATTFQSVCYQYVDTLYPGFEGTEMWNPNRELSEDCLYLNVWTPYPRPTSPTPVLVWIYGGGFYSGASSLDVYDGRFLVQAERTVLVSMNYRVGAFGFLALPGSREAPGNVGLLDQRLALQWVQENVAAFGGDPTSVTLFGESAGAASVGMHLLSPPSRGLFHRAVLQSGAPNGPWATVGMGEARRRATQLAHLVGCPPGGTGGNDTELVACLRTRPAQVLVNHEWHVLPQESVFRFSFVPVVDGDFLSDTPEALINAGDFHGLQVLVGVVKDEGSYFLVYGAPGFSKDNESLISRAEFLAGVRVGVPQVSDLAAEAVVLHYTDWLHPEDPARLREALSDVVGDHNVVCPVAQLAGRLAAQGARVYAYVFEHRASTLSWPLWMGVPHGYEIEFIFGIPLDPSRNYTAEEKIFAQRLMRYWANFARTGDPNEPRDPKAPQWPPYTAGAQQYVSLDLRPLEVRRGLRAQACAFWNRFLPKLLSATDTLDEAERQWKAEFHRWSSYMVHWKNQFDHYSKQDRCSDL

[3] = molecular target: Cholinesterase (Equus caballus) (UniProt P81908); experiment: (§2) Pseudo-irreversible inhibition of equine serum butyrylcholinesterase assessed as apparent affinity between enzyme and inhibitor at equilibrium state using p-nitrophenyl butyrate as substrate preincubated for 5 to 40 mins followed by substrate addition by double reciprocal plot analysis
Cholinesterase (Equus caballus), sequence (P81908 whole entry): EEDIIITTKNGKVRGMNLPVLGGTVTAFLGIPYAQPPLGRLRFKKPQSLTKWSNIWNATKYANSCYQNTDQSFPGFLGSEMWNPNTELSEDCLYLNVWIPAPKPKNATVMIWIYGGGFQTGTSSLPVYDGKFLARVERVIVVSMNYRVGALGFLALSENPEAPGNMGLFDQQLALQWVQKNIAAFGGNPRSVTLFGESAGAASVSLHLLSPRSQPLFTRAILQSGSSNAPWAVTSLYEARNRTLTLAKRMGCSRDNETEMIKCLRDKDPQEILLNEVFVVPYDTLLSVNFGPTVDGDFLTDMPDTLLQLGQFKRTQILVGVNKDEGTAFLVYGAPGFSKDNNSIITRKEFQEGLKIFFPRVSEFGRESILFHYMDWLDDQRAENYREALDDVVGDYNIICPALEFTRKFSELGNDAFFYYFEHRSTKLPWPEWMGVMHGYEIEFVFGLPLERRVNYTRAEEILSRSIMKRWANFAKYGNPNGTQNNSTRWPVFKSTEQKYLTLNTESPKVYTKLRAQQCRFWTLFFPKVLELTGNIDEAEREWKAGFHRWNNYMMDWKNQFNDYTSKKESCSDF

[4] = molecular target: Cholinesterase (Equus caballus) (UniProt P81908); experiment: Pseudo-irreversible inhibition of equine serum butyrylcholinesterase assessed as carbamoylation rate of inhibitor from reversible enzyme inhibitor complex to carbamoylated enzyme using p-nitrophenyl butyrate as substrate preincubated for 5 to 40 mins followed by substrate addition by double reciprocal plot analysis
[5] = molecular target: Cholinesterase (Equus caballus) (UniProt P81908); experiment: as §2, with “assessed as ratio of carbamoylation rate of inhibitor to apparent affinity” for “assessed as apparent affinity”
Acetylcholinesterase [6] = molecular target: T2, Acetylcholinesterase; experiment: Inhibition of human acetylcholinesterase using […] as substrate at 10 uM preincubated for 4.5 mins followed by substrate addition measured after 2.5 mins by Ellman's spectrophotometric method
Cholinesterase [7] = molecular target: T1, Cholinesterase; experiment: Inhibition of equine serum butyrylcholinesterase using […] as substrate preincubated for 4.5 mins followed by substrate addition measured after 2.5 mins by Ellman's spectrophotometric method
Outline: as §1, with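 “assay). Acetyl- or butyrylthiocholine added (452 μM in assay), absorbance at 412 nm after 2.5 min.” for “assay).”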

Acetylcholinesterase [8] = molecular target: T2, Acetylcholinesterase; experiment: Inhibition of human acetylcholinesterase using […] as substrate preincubated for 4.5 mins followed by substrate addition measured after 2.5 mins by Ellman's spectrophotometric method
Outline: as §1, with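 “assay). Acetyl- or butyrylthiocholine added (452 μM in assay), absorbance at 412 nm after 2.5 min.” for “assay).”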

T1 sequence (P81908 whole entry): as above

SMILES	pIC50 (Cholinesterase [1])	inhibition (Acetylcholinesterase [2]) [%]	pIC50 (Cholinesterase [7])	pIC50 (Acetylcholinesterase [8])	other results
CCCCCCCNC(=O)Oc1ccc2c(c1)CN(C)C(c1ccsc1)N2C (stereo not drawn)	7.66	13	–	–	–
CCCCCCCNC(=O)Oc1ccc2c(c1)CN(C)C(c1cccc(OC)c1)N2C (stereo not drawn)	6.68	10	–	–	K [3]: 622 nM; K [4]: 0.18 min⁻¹; Ratio [5]: 0.29 µM⁻¹ min⁻¹
CCCCCCCNC(=O)Oc1ccc2c(c1)CN(C)C(c1ccccc1OC)N2C (stereo not drawn)	6.62	–	–	–	inhibition (Acetylcholinesterase [6]): 47%
CCCCCCCNC(=O)Oc1ccc2c(c1)CN(C)C(c1cccnc1)N2C (stereo not drawn)	6.25	18	–	–	–
CCCCCCCNC(=O)Oc1ccc2c(c1)CN(C)C(c1ccccc1Cl)N2C (stereo not drawn)	6.32	–	–	–	inhibition (Acetylcholinesterase [6]): 48%
CCCCCCCNC(=O)Oc1ccc2nc(-c3ccccc3)ncc2c1	5.74	22	–	–	K [3]: 1060 nM; K [4]: 0.14 min⁻¹; Ratio [5]: 0.13 µM⁻¹ min⁻¹
Cc1cccc(C2N(C)Cc3cc(O)ccc3N2C)c1 (stereo not drawn)	–	–	4.76	3.36	–
CCCCCCCNC(=O)Oc1ccc2c(c1)CN(C)C(c1ccc(C(F)(F)F)cc1)N2C (stereo not drawn)	5.57	59	–	–	K [3]: 756 nM; K [4]: 0.05 min⁻¹; Ratio [5]: 0.07 µM⁻¹ min⁻¹
CCCCCCCNC(=O)Oc1ccc2c(c1)CN(C)C(c1ccncc1)N2C (stereo not drawn)	6.14	16	–	–	–
CCCCCCCNC(=O)Oc1ccc2c(c1)CN(C)C(c1ccc3ccccc3c1)N2C (stereo not drawn)	6.43	–	–	–	inhibition (Acetylcholinesterase [6]): 5%
CN1Cc2cc(O)ccc2N(C)C1c1cc[nH]c1 (stereo not drawn)	–	–	4.82	3.94	–
CCCCCCCNC(=O)Oc1ccc2c(c1)CN(C)C(c1ccoc1)N2C (stereo not drawn)	7.08	12	–	–	–
CCCCCCCNC(=O)Oc1ccc2c(c1)CN(C)C(c1c(Cl)cccc1Cl)N2C (stereo not drawn)	6.27	–	–	–	inhibition (Acetylcholinesterase [6]): 33%; K [3]: 4120 nM; K [4]: 0.23 min⁻¹; Ratio [5]: 0.06 µM⁻¹ min⁻¹
CN1Cc2cc(O)ccc2N(C)C1c1ccncc1 (stereo not drawn)	–	–	5.68	3.62	–
CN1Cc2cc(O)ccc2N(C)C1c1cccc2ccccc12 (stereo not drawn)	–	–	5.55	3.47	–
CCCN1Cc2cc(O)ccc2N(C)C1c1ccccc1 (stereo not drawn)	–	–	4.64	3.55	–
CCCCCCCNC(=O)Oc1ccc2c(c1)CN(C)C(c1cccc(C)c1)N2C (stereo not drawn)	6.70	27	–	–	–

SMILES	pIC50 (Cholinesterase [1])	inhibition (Acetylcholinesterase [2]) [%]	pIC50 (Cholinesterase [7])	pIC50 (Acetylcholinesterase [8])	other results
CN1Cc2cc(O)ccc2N(C)C1c1ccc(C(F)(F)F)cc1 (stereo not drawn)	–	–	4.19	–	–
CCCCCCCNC(=O)Oc1ccc2c(c1)CN(C)C(c1ccc(C)cc1)N2C (stereo not drawn)	6.64	9	–	–	–
CN1Cc2cc(O)ccc2N(C)C1c1ccoc1 (stereo not drawn)	–	–	3.71	3.47	–
CN1Cc2cc(O)ccc2N(C)C1c1ccc(F)cc1 (stereo not drawn)	–	–	4.23	3.84	–
CCCCCCCNC(=O)Oc1ccc2c(c1)CN(C)C(c1ccccc1C)N2C (stereo not drawn)	6.60	–	–	–	inhibition (Acetylcholinesterase [6]): 18%
Cc1ccc(C2N(C)Cc3cc(O)ccc3N2C)cc1 (stereo not drawn)	–	–	4.65	3.96	–
CCCCCCCNC(=O)Oc1ccc2c(c1)CN(C(C)C)C(c1ccccc1)N2C (stereo not drawn)	7.68	33	–	–	K [3]: 186 nM; K [4]: 0.16 min⁻¹; Ratio [5]: 0.86 µM⁻¹ min⁻¹
CN1Cc2cc(O)ccc2N(C)C1c1c(Cl)cccc1Cl (stereo not drawn)	–	–	5.15	4.87	–
COc1ccccc1C1N(C)Cc2cc(O)ccc2N1C (stereo not drawn)	–	–	5.00	3.71	–
CN1Cc2cc(O)ccc2N(C)C1c1cccc(Cl)c1 (stereo not drawn)	–	–	5.68	3.62	–
CCCCCCCNC(=O)Oc1ccc2c(c1)CN(C)C(c1ccc(Cl)cc1)N2C (stereo not drawn)	6.94	24	–	–	–
CN1Cc2cc(O)ccc2N(C)C1c1ccc(Cl)cc1 (stereo not drawn)	–	–	4.86	3.63	–
CCCCCCCNC(=O)Oc1ccc2c(c1)CN(C)C(c1cccc(Cl)c1)N2C (stereo not drawn)	7.02	39	–	–	K [3]: 227 nM; K [4]: 0.16 min⁻¹; Ratio [5]: 0.7 µM⁻¹ min⁻¹
CCCCCCCNC(=O)Oc1ccc2c(c1)CN(CCC)C(c1ccccc1)N2C (stereo not drawn)	7.40	46	–	–	–
Cc1ccccc1C1N(C)Cc2cc(O)ccc2N1C (stereo not drawn)	–	–	4.03	3.84	–
CC(C)N1Cc2cc(O)ccc2N(C)C1c1ccccc1 (stereo not drawn)	–	–	4.25	3.60	–
